# Bioassay records (PubChem BioAssay)
# ARNT-TACC3 inh: disruptors of human ARNT/TACC3 interaction; 390,000 compounds, 0.66% hits; AID 623870; inhibition, % at 9.99 µM; AlphaScreen His-ARNT PAS-B/GST-TACC3 binding, luminescence; TACC3 fragment carries E629A point mutation; Q9Y6A5;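 active = mean inhibition of replicates at least 50% and at least half of replicates each reaching 50%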;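 also: 0% = complete ARNT plus TACC3 wells and 100% = ARNT alone without TACC3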
# SUMO Mot1 rescue: blocks SUMOylation pathway, rescuing yeast Mot1-301 growth; S. cerevisiae Mot1-301 growth rescue, ATP luminescence, 38.5C; percent above DMSO median, 100 means doubled; growth rescue, % at 18.8 µM; 320,000 compounds, 1% hits; AID 2716;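 active = every valid replicate shows activation above 250% relative to neutral control wells; inactive = the rest, any valid replicate at or below 250%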;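 also: OY570 slx delta 5 strain wells were the positive control but not used for scaling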
# RTF Ca sens inh: cardiac RTF calcium desensitization; inhibition, % at 7.15 µM; P19429+P45379; IANBD-labeled cardiac RTF, Ca2+ fluorescence; AID 493244; 340,000 compounds, 0.12% hits;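 active = inhibition above the mean inhibition of all tested compounds plus 3 SD, cut at about 17% in these data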;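 also: assay run at fixed EC70 calcium of 1.6 mM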
# Efflux pump mplx: blocks antifungal efflux pumps in multiplex yeast assay. S. cerevisiae Candida pump triplex, Nile Red efflux. inhibition, % at 10 µM. 330,000 compounds, 0.44% hits. AID 485275;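 active = plate passing quality check with inhibition over a set limit, or well fluorescence over plate mean plus 4 SD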;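 also: Nile Red retained in pooled yeast measured as flow cytometry median fluorescence; 0% = buffer negative control and 100% = Enniatin B positive control; higher means more Nile Red kept so more efflux inhibition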
# UCH37 DUB inh: human UCH37 deubiquitinating enzyme inhibition; Q9Y5K5; purified proteasome/UCH37, Ub-AMC cleavage fluorescence; inhibition, % (concentration not given with the values); 330,000 compounds, 0.33% hits;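 active = mean inhibition over replicate wells above about 20%, limit read from the data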;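 also: 0% = compound-free wells with enzyme and 100% = wells lacking proteasome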
# Target sequence (Q9Y5K5 whole entry, looked up): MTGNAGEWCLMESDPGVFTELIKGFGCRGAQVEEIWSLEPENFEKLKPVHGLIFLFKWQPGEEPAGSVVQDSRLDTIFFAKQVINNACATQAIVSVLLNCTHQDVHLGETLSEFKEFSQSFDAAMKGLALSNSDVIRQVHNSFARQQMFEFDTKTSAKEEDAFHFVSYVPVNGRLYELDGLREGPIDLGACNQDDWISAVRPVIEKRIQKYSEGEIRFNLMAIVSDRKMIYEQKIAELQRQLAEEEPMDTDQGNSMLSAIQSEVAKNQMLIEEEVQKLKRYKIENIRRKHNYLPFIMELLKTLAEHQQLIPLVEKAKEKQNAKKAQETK
#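 Material: Human UCH37 enzyme supplied as purified proteasome complex | Schedule: 30 min preincubation with enzyme, 25 min cleavage at room temperature | Detection: AMC fluorescence 355/460 nm | Measure: % inhibition of Ub-AMC cleavage fluorescence | Controls: Wells without proteasome as full block, compound-free enzyme plus substrate as uninhibited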
# RTF Ca sens act: increases calcium sensitivity of human cardiac regulated thin filaments; P19429+P45379; IANBD-labeled TnC RTF fluorescence at EC20 calcium; 0% EC20 calcium, 100% full calcium; activation, % at 7.2 µM; 340,000 compounds, 0.24% hits;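 active = activation above the mean over all tested compounds plus 3 SD, cut at about 30% in these data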;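 also: rise in fluorescence read as greater calcium sensitivity of cardiac thin filaments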
# Starred values were filed as active, the others as inactive; i = inactive; . = no result shown; + = active, no number. This is a sample that favours compounds with a hit; in the whole collection about 2.1% have one here.
SMILES,ARNT-TACC3 inh,SUMO Mot1 rescue,RTF Ca sens inh,Efflux pump mplx,UCH37 DUB inh,RTF Ca sens act
COc1cccc(C2c3[nH]c4ccccc4c3CCN2Cc2ncc[nH]2)c1 (stereo not drawn),52.6*,-6.0,0.5,0.1,-6.0,2.8
C/C(=N\NC(=O)c1cccc(Br)c1)c1ccccn1,45.0*,12.7,0.7,-0.1,.,-0.8
CC(Sc1ccccc1)C(=O)NN=Cc1ccccc1 (stereo not drawn),.,.,.,.,5.5,.
C[C@H](CO)N1C[C@H](C)[C@@H](CN(C)CC2CCCCC2)Oc2ccc(NC(=O)Nc3cccc4ccccc34)cc2CC1=O,47.3*,.,.,.,.,.
COC(=O)C[C@H]1C[C@H]2c3cc(N(C)C)ccc3O[C@H]2[C@H](CO)O1,34.1,.,.,.,.,.
C[C@H]1[C@H](C)CC[C@]2(C(=O)O)CC[C@]3(C)C(=CC[C@@H]4[C@@]5(C)CC[C@H](O)C(C)(C)[C@@H]5CC[C@]43C)[C@H]12,0.5,17.5,6.8,0.1,5.3,-6.0
CC(C)c1c(C(=O)NN=Cc2ccc(Cl)cc2Cl)nnn1-c1nonc1N,.,.,.,.,0.1,.
Cc1cc(C)nc(SCc2ccc(C(=O)NN=Cc3ccc(C(=O)O)cc3)cc2)n1,.,.,.,.,4.0,.
COc1cc(C(=O)Nc2ccc(Cl)c(C(F)(F)F)c2)cc(OC)c1OC,-6.5,21.9,0.2,0.0,2.0,33.5*
N#CC[C@H](Cc1ccccc1)N1CC[C@@H](NC(=O)OCc2ccccc2)CCC1=O,6.0,3.2,-0.7,0.0,22.6*,1.5
O=C(CNC(=O)/C(=C\c1ccc(F)cc1)NC(=O)c1ccccc1)OCc1ccccc1,1.7,5.8,-6.7,0.4,27.5*,-1.4
Cc1cccc(OCc2nn[nH]n2)c1C,10.0,9.5,5.6,-0.2,2.7,164.5*
C[C@@H]1CN([C@@H](C)CO)C(=O)c2cc(C3=CCCCC3)cnc2O[C@@H]1CN(C)C(=O)Cc1cccnc1,0.1,.,.,.,.,.
CCc1ccc(CN2CCC(Oc3ccc(C(=O)N4CCCC4)cc3)CC2)cc1,.,11.8,1.1,-0.1,-2.3,-2.8
CCN1C(=O)/C(=C2\SC(=S)N(c3c(C)n(C)n(-c4ccccc4)c3=O)C2=O)c2ccccc21,14.8,-4.2,-0.2,-0.1,.,-1.2
O=C(O)Cn1cc(/C=N/NC(=O)c2cc3cc(Br)ccc3o2)c2ccccc21,19.1,+,-8.0,0.3,.,-1.7
COC(=O)c1ccc(CNS(=O)(=O)c2ccc3ccccc3c2)cc1,-9.8,330.3*,-6.8,0.0,1.1,-0.8
COC(=O)NN=Cc1cc(N=Nc2ccccc2)ccc1O,.,.,.,.,6.9,.
CCOc1ccc(C=Nn2cnnc2)cc1,.,.,.,.,1.7,.
CCCCN1C(=O)C(=O)N(CC(=O)N2CCN(c3ccccc3)CC2)C1=O,-2.6,3.5,-32.8,0.0,-0.3,-0.4
CCCCCCn1c(=O)[nH]c2nc3cc(N)c(C)cc3nc2c1=O,3.0,.,i,.,9.9,627.3*
NC(=O)NN=Cc1ccc(-c2cccc(C(F)(F)F)c2)o1,.,.,.,.,3.8,.
Cn1ccnc1C(=NNC(=O)c1ccccc1)c1cccc([N+](=O)[O-])c1,.,.,.,.,3.8,.
O=C(NCCCO)c1ccc2nc(-c3ccco3)c(-c3ccco3)nc2c1,46.7*,.,9.6,.,-29.4,-0.1
c1ccc(-c2cn3nc4c(nc3n2)CCCC4)cc1,.,-11.0,-26.7,0.1,i,31.4*
SMILES,ARNT-TACC3 inh,SUMO Mot1 rescue,RTF Ca sens inh,Efflux pump mplx,UCH37 DUB inh,RTF Ca sens act
Cc1nn(-c2ccccc2)c(C)c1C=NNC(=O)CSc1nnc(SCc2ccc(Cl)cc2)s1,.,.,.,.,6.2,.
COC(=O)C1=C(C)Nc2nnnn2C1c1ccccc1Cl (stereo not drawn),1.2,338.9*,-10.0,0.0,0.5,5.3
CSc1ccccc1NC(=O)CN(Cc1ccccc1)S(C)(=O)=O,-4.6,286.8*,4.0,0.1,0.5,1.2
Cc1[nH]n(-c2ccccc2)c(=O)c1N=Nc1c(Cl)cccc1Cl,-2.0,2.1,-8.3,-0.2,5.3,-4.2
O=C1CSC(=S)N1/N=C/c1ccc(O)c(O)c1O,97.7*,-12.9,11.5,-0.1,.,-7.5
Cc1ccc(C)c(OCc2cc(C(=O)N(C)Cc3ccccn3)no2)c1,-5.7,-2.2,-11.3,-0.1,2.6,-2.7
CC(=NNC(=O)CN(c1ccccc1)S(=O)(=O)c1ccccc1)c1ccccc1O,.,.,.,.,1.8,.
Cc1ccccc1Nc1c(-c2ccccn2)nc2ccccn12,59.3*,-4.0,-9.6,-0.1,-2.4,0.1
O=C(Nc1nc(-c2nc3ccccc3s2)cs1)C1CC1,-7.7,16.2,-8.8,0.1,2.3,-1.7
O=C(CNC(=O)c1cccc(Br)c1)NN=Cc1ccc[nH]1,.,.,.,.,0.4,.
CN(C)S(=O)(=O)c1cccc(NC(=S)NN=CC(=O)c2ccccc2)c1,.,.,.,.,-0.5,.
N#Cc1c(NC(=O)C2CC(c3c(F)cccc3Cl)=NO2)sc2c1CCC2 (stereo not drawn),0.9,5.6,-41.7,0.0,3.6,0.7
CC(C)(C)c1ccc(C(=O)n2cnc3ccccc32)cc1,27.2,23.7,-1.1,-0.1,-0.3,49.6*
O=C(CNC(=O)c1cccnc1)N/N=C/c1ccc(O)cc1O,79.7*,3.0,-4.7,0.1,.,-5.3
O=c1c2c(-c3ccccc3)csc2nc2c3ccccc3c(NCCN3CCOCC3)nn12,74.1*,.,4.2,.,-354.9,6.1
CCCOc1ccc2c(c1)C(=NN=C(N)N)c1cc(OCCC)ccc1-2,12.1,286.2*,1.6,-0.1,5.1,5.3
CC1(C)OC(=O)C(=Cc2ccc(-c3ccc(Cl)c(C(=O)O)c3)o2)C(=O)O1,2.0,21.8,-22.6,0.0,2.2,1.1
Nc1ccc(NC(=O)c2ccc(C(=O)Nc3ccc(N)cc3)cc2)cc1,-5.5,-3.4,-0.2,0.3,.,-6.6
CC[n+]1c(/C=C(\C)OC)sc2ccccc21,5.6,.,10.4,.,19.4,-5.4
O=C(COc1ccccc1)Nc1ncc2c(n1)CCCC2=O,14.8,291.9*,-12.5,0.5,0.3,-0.7
COC(=O)N1CCCc2cc(C)ccc21,-17.5,-6.4,-6.1,-0.2,-24.6,4.1
COc1ccc(N2C(=O)CC(N(C)CCc3ccc(OC)c(OC)c3)C2=O)cc1 (stereo not drawn),-6.9,-9.8,11.7,-0.1,3.9,0.6
